Test results reported in ChEMBL document CHEMBL4266004, “Series of Alkynyl-Substituted Thienopyrimidines as Inhibitors of Protozoan Parasite Proliferation” (ACS Med Chem Lett, 2018).

Key:
Plasmodium falciparum = test: Antimalarial activity against Plasmodium falciparum D6 trophozoites after 72 hrs by SYBR Green I dye-based fluorescence assay; assay type: functional, organism-based; conditions: D6, 72 h
Summary of the method: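 P. falciparum D6 strain; compounds run in duplicate or quadruplicate; EC50 determined from dose-response.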

[1] = Selectivity index, ratio of TC50 for human HepG2 cells to EC50 for Plasmodium falciparum D6 trophozoites; assay type: toxicity; conditions: read-out: Selectivity Index
Summary of the method: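 P. falciparum D6 screened in duplicate or quadruplicate. Selectivity = HepG2 TC50 / P. falciparum EC50.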

[2] = Selectivity ratio of EC50 for antimalarial activity against Plasmodium falciparum C235 trophozoites to EC50 for atimalarial activity against Plasmodium falciparum D6 trophozoites; assay type: functional
Leishmania major = test: Antileishmanial activity against Leishmania major intracellular amastigotes harboring luciferase infected in mouse RAW264.7 cells after 96 hrs by luminescence assay; assay type: functional, organism-based; conditions: RAW264.7, 96 h
Summary of the method: (§1)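 L. major amastigotes screened in duplicate or quadruplicate. Selectivity derived as HepG2 TC50 / L. major EC50.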

[3] = Cytotoxicity against human HepG2 cells; assay type: cell-based; conditions: read-out: TC50 (the source's name)
[4] = Selectivity index, ratio of TC50 for human HepG2 cells to EC50 for Leishmania major intracellular amastigotes harboring luciferase infected in mouse RAW264.7 cells; assay type: toxicity, cell-based; conditions: read-out: Selectivity Index; summary of the method: as §1
[5] = tested on: Trypanosoma brucei brucei; test: Antitrypanosomal activity against Trypanosoma brucei brucei 427 after 48 hrs by presto blue dye based fluorescence assay; assay type: functional, organism-based; conditions: Trypanosoma brucei, 427, 48 h
[6] = Selectivity ratio of EC50 for antimalarial activity against Plasmodium falciparum W2 trophozoites to EC50 for atimalarial activity against Plasmodium falciparum D6 trophozoites; assay type: functional
[7] = tested on: Trypanosoma brucei brucei; test: Antitrypanosomal activity against Trypanosoma brucei brucei 427 at 5 uM after 48 hrs by presto blue dye based fluorescence assay relative to control; assay type: functional
Summary of the method: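 Single-concentration screen of bloodstream T. brucei cultures at 5 μM, 5 × 10^4 cells/mL; percent proliferation inhibition recorded.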

[8] = Selectivity index, ratio of TC50 for human HepG2 cells to EC50 for Trypanosoma brucei brucei 427; assay type: toxicity; conditions: read-out: Selectivity Index
[9] = Selectivity index, ratio of TC50 for mouse NIH/3T3 cells to EC50 for Trypanosoma cruzi Tulahuen intracellular amastigote harboring beta-galactosidase; assay type: toxicity, cell-based; conditions: read-out: Selectivity Index
Summary of the method: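 NIH 3T3 cells, the host line for intracellular T. cruzi amastigote culture, tested for toxicity. Selectivity = NIH3T3 TC50 / T. cruzi EC50.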

Trypanosoma cruzi = test: Antitrypanosomal activity against Trypanosoma cruzi Tulahuen intracellular amastigote harboring beta-galactosidase infected in mouse NIH/3T3 cells after 96 hrs by CPRG reagent based assay; assay type: functional, organism-based; conditions: NIH3T3, 96 h
[10] = Cytotoxicity against mouse NIH/3T3 cells; assay type: cell-based, NIH3T3; conditions: read-out: TC50 (the source's name)
Trypanosoma brucei = test: Antiparasitic activity against Trypanosoma brucei; assay type: functional, organism-based

EC50 (Trypanosoma brucei) | SMILES | EC50 (Plasmodium falciparum) | selectivity ratio [1] | Ratio EC50 [2] | EC50 (Leishmania major) | CC50 [3] | selectivity ratio [4] | EC50 [5] | Ratio EC50 [6] | Activity [7] | selectivity ratio [8] | selectivity ratio [9] | EC50 (Trypanosoma cruzi) | CC50 [10]
 | Fc1cccc(COc2ccc(Nc3ncnc4sc(C#CCN5CCCC5)cc34)cc2Cl)c1 | 0.14 µM | > 214 | < 3 | 4.3 µM | > 30 µM | > 7 | > 2.5 µM | < 3 | >75% |  |  |  | 
 | Fc1cccc(COc2ccc(Nc3ncnc4sc(C#CCN5CCNCC5)cc34)cc2Cl)c1 | 0.38 µM | 20 | < 3 | 9.1 µM | 7.7 µM | 0.85 | 1.9 µM | < 3 | >75% | 4.1 | 6.4 | 0.61 µM | 3.9 µM
1.4 to 1.5 µM | CS(=O)(=O)CCNCc1ccc(-c2ccc3ncnc(Nc4ccc(OCc5cccc(F)c5)c(Cl)c4)c3c2)o1 [LAPATINIB] |  |  |  |  |  |  |  |  |  |  |  |  | 
 | CN1CCN(CC#Cc2cc3c(Nc4ccc(OCc5cccc(F)c5)c(Cl)c4)ncnc3s2)CC1 | 0.26 µM | 58 | < 3 | 8.1 µM | 15 µM | 1.9 | 1 µM | < 3 | >75% | 15 | 1.9 | 3.5 µM | 6.7 µM
 | CN1CCN(CC#Cc2ccc3ncnc(Nc4ccc(OCc5cccc(F)c5)c(Cl)c4)c3c2)CC1 | 0.16 µM | 51 | < 3 | 10 µM | 8.2 µM | 0.8 | 1 µM | < 3 | >75% | 8.2 | 2.9 | 2.5 µM | 7.2 µM
